# Screening results as filed in PubChem.
# NPY2 pot ag – potentiates or activates human NPY-Y2 receptor; P49146; cells expressing NPY-Y2, potentiator/agonist read-out; activation, % at 3.6 µM; 0.45% of 220,000 active; in the data active = activation above about 27%;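 also: cells stimulated with NPY near EC25 plus isoproterenol at EC100; 0% = vehicle plus submaximal agonist and 100% = vehicle plus saturating agonist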
# RAM inhibit – yeast RAM network inhibition. S. cerevisiae dse1pr::URA3 reporter, 5-FOA growth OD615, 2 d; analog-sensitive cbk1-as2 kinase mutant strain. inhibition, % at 50 µM. 1.8% of 190,000 active;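 active = inhibition above a set limit, 3 SD over mean compound inhibition, cut at about 8.4% in these data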;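 also: 0% = DMSO-only wells with no growth and 100% = 10 µM 1-NA-PP1 full growth; inhibition rescues growth on 5-FOA so higher OD means more RAM inhibition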
# NPY1 pot ag – human NPY-Y1 potentiation or agonism, primary screen; P25929; NPY-Y1 expressing cells, potentiator/agonist activation; activation, % at 3.6 µM; 0.37% of 220,000 active; AID 1304; in the data active = activation above about 33%, passing the limit was not always enough;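 also: cells stimulated with NPY at EC10 then isoproterenol at EC100; 0% = low agonist plus stimulus and 100% = saturating agonist plus stimulus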
# Target sequence (P25929 whole entry, looked up): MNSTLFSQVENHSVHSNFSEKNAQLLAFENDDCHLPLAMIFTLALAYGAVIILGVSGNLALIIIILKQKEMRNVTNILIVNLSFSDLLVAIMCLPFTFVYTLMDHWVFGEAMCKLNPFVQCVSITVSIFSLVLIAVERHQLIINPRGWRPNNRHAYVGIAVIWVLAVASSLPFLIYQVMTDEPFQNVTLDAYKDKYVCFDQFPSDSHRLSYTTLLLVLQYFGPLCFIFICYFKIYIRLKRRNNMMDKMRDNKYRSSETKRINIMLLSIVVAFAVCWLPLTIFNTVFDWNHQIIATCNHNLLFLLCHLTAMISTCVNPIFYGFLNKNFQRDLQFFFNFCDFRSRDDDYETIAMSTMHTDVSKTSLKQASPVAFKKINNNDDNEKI
# Insulin prom inh – TRM-6 insulin promoter activity inhibition | inhibition, % at 2 µM | 0.9% of 130,000 active | TRM-6 cells, insulin promoter-eGFP reporter, imaging; reporter expression induced with tamoxifen;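 active = inhibition above the mean plus 3 SD, with well images judged a real hit on visual review, cut at about 60% in these data, passing the limit was not always enough; inconclusive = inhibition over the cutoff but images rejected on review; inactive = inhibition not above the cutoff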
# NPY-Y1 antag – NPY-Y1 (human) receptor antagonism | HEK293-CNG Y1 cells, membrane potential fluorescence; NPY at EC95, then isoproterenol | inhibition, % at 3.6 µM | 1% of 200,000 active;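 active = inhibition above the campaign mean inhibition of all tested compounds plus 3 SD, cut at about 20% in these data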;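 also: 0% = DMSO wells given NPY plus isoproterenol and 100% = isoproterenol alone without NPY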
#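 Benchmarks – high control isoproterenol alone, low control NPY with isoproterenol · Material – HEK293 Y1/CNG channel cell line · Times – dye 3 h, compound 60 min room temperature, stimulation 45 min · Probe or stimulus – NPY (25 nM), isoproterenol (1 µM), Ro 20-1724 (25 µM) · Evaluation – % inhibition of NPY effect · Signal – fluorescence, membrane potential probe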
# NPY-Y2 antag – NPY-Y2 (human) receptor antagonism | P49146 | NPY-Y2 expressing cells, antagonist mode | inhibition, % at 2.7 µM | 0.99% of 140,000 active | AID 793; in the data active = inhibition above about 17%;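 also: 0% = vehicle with agonist challenge and 100% = reference antagonist with challenge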
# * = called active by the depositor; ? = inconclusive; . = no result given. Only some compounds are listed: those with a hit (about 3.8% of all), similar ones and a draw of the others.
SMILES,NPY2 pot ag,RAM inhibit,NPY1 pot ag,Insulin prom inh,NPY-Y1 antag,NPY-Y2 antag
Cc1ccc2c3c([nH]c2c1C)-c1nonc1CC3,-14,4,-35,13,5,4
CCOc1cc(-c2nc(C)c(C(C)=O)n2O)ccc1OCC(=O)Nc1ccccc1,11,5,23,67,8,.
CCCOc1ccc(Cc2c(Cl)nc(SC)nc2OC)cc1,9,0,12,-57,3,6
CN(C)c1ccc(NC(=O)CSc2nc3ccccc3c(=O)n2C2CCCCC2)cc1,-5,1,16,56,-10,-5
Cc1cccc(NC(=O)COC(=O)c2ccc3c(=O)n4c(nc3c2)CCC4)c1,-5,1,-4,-34,-6,3
O=C(COC(=O)c1ccc(Cl)c(S(=O)(=O)N2CCc3ccccc3C2)c1)Nc1ncc(Cl)cc1Cl,-2,10*,-18,21,3,5
COc1ccc(C(=O)NC(C(=O)NCCc2ccc3c(c2)OCCO3)C(C)C)cc1 (centres undefined),-24,7,-26,-38,7,.
COc1ccccc1NC(=O)c1cc(S(=O)(=O)N2CCC3(CC2)OCCO3)ccc1F,-4,9.6*,0,21,8,-2
COc1ccc(NC(=S)Nc2cccc3cnccc23)cc1,8,2,0,0,5,-1
CC1(C)C([N+](=O)[O-])C(c2ccc(O)cc2)NC(c2ccc(O)cc2)C1[N+](=O)[O-] (centres undefined),35*,1,40*,-33,4,1
CCNC(=O)N1CCOCC1,2,1,-2,86*,6,1
COc1ccc(-c2nc(C#N)c(N3CCOCC3)o2)cc1OC,2,1,-1,-4,3,0
C=CCn1c(SCC(=O)N2CCOCC2)nc2sc3c(c2c1=O)CCCC3,0,0,0,11,3,0
CCCCCCCCCOC(=O)C(CC(=O)O)N1CCOCC1 (centres undefined),-20,2,-18,68*,-6,2
CCC(C)/C(C)=N/NC(=O)c1ccc(CSc2nc3ccccc3s2)cc1 (centres undefined),-1,1,-25,100*,3,1
Cc1nn(C(=O)c2ccco2)c(C)c1Sc1ccc(Br)cc1,9,8.8*,9,.,1,0
CCCCCCOc1ccc(N2C(=O)CC(N(CCc3ccc(S(N)(=O)=O)cc3)C(C)=O)C2=O)cc1 (centres undefined),1,3,2,.,-1,.
C=CCOC(=O)C1=C(C)N=C2SCCC(=O)N2C1/C=C/c1ccccc1 (centres undefined),5,2,-5,.,10,.
C/C(=N\NC(=O)c1ccn(C)n1)c1ccc(NC(=O)C2CCCC2)cc1,16,1,15,71*,-2,9
CCN(C(=O)CSc1nnc(-c2ccncc2)n1Cc1ccccc1)C1CCS(=O)(=O)C1 (centres undefined),4,-2,5,-7,6,.
C/C(=C\C(=O)c1ccc(Br)cc1)NCc1ccccc1,-5,0,-11,-58,5,9
Nc1nnc(SCc2ccccc2F)s1,1,.,-9,.,.,.
C=CCOn1c(C)c(C(C)=O)c2c3nonc3ccc21,1,2,-10,61,6,3
CN1CCS/C1=C/C=C1/SC(=S)N(Cc2ccccc2)C1=O,5,9.6*,-8,.,3,3
CC(C)OC(=O)CSc1nc(-c2ccc(F)cc2)cc(C(F)(F)F)n1,-1,2,-39,44,28*,25*
SMILES,NPY2 pot ag,RAM inhibit,NPY1 pot ag,Insulin prom inh,NPY-Y1 antag,NPY-Y2 antag
NC(N)=NC1=NC(=O)C(Cc2ccccc2)S1 (centres undefined),-12,0,10,25,4,.
O=C(CSc1nnc(Nc2ccccc2F)s1)Nc1cccc(S(=O)(=O)N2CCCCC2)c1,-6,10*,15,-24,0,3
CC1CCCCC1NC(=O)COC(=O)c1ccccc1NC(=O)c1ccco1 (centres undefined),-8,4,-32,11,30*,19*
Cc1cc(F)c(F)c(C(=O)N2C(C)CCCC2C)c1Cl (centres undefined),-4,0,-14,-111,1,.
O=C(O)CCCNc1cc(N2CCC3(CC2)OCCO3)c2noc3c2c1C(=O)c1ccccc1-3,11,8.7*,7,-93,-3,-2
COc1ccc(NC(C)=O)cc1C,7,0,4,71*,-3,.
CCCCNc1oc(-c2cccs2)nc1S(=O)(=O)c1ccccc1,4,9.5*,-11,-13,6,7
CSc1cccc(NC(=O)COc2cccc3ccccc23)c1,-2,4,-7,73*,3,6
C=CCc1ccccc1OCC(O)CN1CCN(c2ccc(OC)cc2)CC1 (centres undefined),80*,0,91*,.,-15,4
NS(=O)(=O)c1ccc(NCc2cc(Cl)ccc2OCc2ccc(F)cc2)cc1,3,5,-1,0,6,6
CCOc1ccc(S(=O)(=O)N2CCCCC2)c2ccccc12,-13,9.4*,-15,3,14,8
COc1ccc(CCNC(=O)c2n[nH]c3ccccc23)cc1,-9,2,-17,.,1,.
CCOc1ccc2nc(NS(=O)(=O)c3ccc(NC(C)=O)cc3)sc2c1,5,6,0,.,0,1
COc1cc(/C=C(\C#N)c2ccccn2)ccc1OCc1ccccc1,-5,6,-29,.,1,7
COc1c(S(=O)(=O)N2CCN(c3ccc(F)cc3)CC2)ccc(Cl)c1Cl,-1,5,1,74*,-1,-2
CCCCC(=O)Nc1ccc(NC(=O)c2ccccc2[N+](=O)[O-])cc1OC,6,3,3,21,0,-1
CCOc1ccc(NC(=O)Nc2cc(OCC(F)(F)F)cc(OCC(F)(F)F)c2)cc1,16,4,11,.,-5,-6
COc1ccnc(CSC(N)=Nc2cccc(C(F)(F)F)c2)c1,4,-1,16,10,-1,0
Cn1c(=O)n(Cc2ccccc2Br)c2ccccc21,-4,1,0,-11,0,.
O=C(CSCc1ccc([N+](=O)[O-])cc1)Nc1ccc(S(=O)(=O)N2CCCCCC2)cc1,12,10*,12,.,-4,1
CN(C)c1ncnc2c1ncn2C1OC(CO)C(O)C1O (centres undefined),-2,1,9,92*,-2,2
O=C(O)c1ccc2c(c1)C(=O)N(c1nccs1)C2=O,-28,.,-10,.,.,.
C=CCN1C(=O)N(/C=C/C)c2cccc3cccc1c23,-7,2,-25,55,3,7
CCOC1OC(=O)C(Cl)=C1Nc1ccc(C)cc1 (centres undefined),0,0,8,6,2,.
Cc1ccc(Cn2c(SC(C)C(N)=O)nc3ccccc3c2=O)cc1 (centres undefined),0,1,9,42,1,.
